In ChEMBL document CHEMBL4033780, “Lipidated Brartemicin Analogues Are Potent Th1-Stimulating Vaccine Adjuvants” (J Med Chem, 2018):
The source made the active and inactive calls. The calls are words filed in the database; no cut-off is given here.

Key:
[1] = organism: Mus musculus; experiment: Adjuvant activity in immunized C57BL/6 mouse assessed as increase in antigen specific IFNgamma production in spelnocytes at 0.3 umol treated with ovalbumin for 7 days followed by stimulation with OVA for 7 days and restimulation with OVA measured 24 to 48 hrs post OVA challenge; type: functional, cell-based
Method in brief: (§1)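 C57BL/6 mice (8–12 wk) given s.c. oil-in-water emulsion (mineral oil/Tween-80/PBS 9:1:90) holding OVA 200 μg ± adjuvant 0.3 μmol; controls were OVA alone or no OVA. Footpad challenge with OVA 100 μg on day 7, spleens taken day 14. Splenocytes restimulated with OVA 10, 30 or 100 μg/mL. Cell number read at 450 nm after 3 h with a count reagent; IFN-γ and IL-17 measured by ELISA.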

[2] = organism: Mus musculus; experiment: Adjuvant activity in immunized C57BL/6 mouse assessed as increase in IL-17 production in spelnocytes at 0.3 umol treated with ovalbumin for 7 days followed by stimulation with OVA for 7 days and restimulation with OVA measured 24 to 48 hrs post OVA challenge; type: functional, cell-based; method in brief: as §1
[3] = biological target: T1, C-type lectin domain family 4 member E (Mus musculus) (UniProt Q9R0Q8); experiment: Agonist activity at mincle in wild type C57BL/6 mouse GM-CSF derived BMDM assessed as increase in IL-1beta release at 0.1 to 1 nmol after 24 hrs by sandwich ELISA
T1 sequence (whole entry): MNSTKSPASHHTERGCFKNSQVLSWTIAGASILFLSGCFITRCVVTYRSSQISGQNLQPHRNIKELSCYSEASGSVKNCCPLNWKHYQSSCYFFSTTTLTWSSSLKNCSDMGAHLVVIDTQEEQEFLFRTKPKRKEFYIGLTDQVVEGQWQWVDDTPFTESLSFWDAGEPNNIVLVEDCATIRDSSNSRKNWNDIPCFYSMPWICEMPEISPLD
Method in brief: (§2)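 Wild-type or Mincle−/− C57BL/6 bone marrow was cultured 8 days with GM-CSF 50 ng/mL in complete RPMI. Macrophages were detached with Acutase and seeded on ligand-coated plates (0.1 or 1 nmol/well); LPS 100 ng/mL was used as comparator. Supernatant was taken at 24 h and TNF, IL-6, IL-1β and MIP-2 measured by sandwich ELISA. Representative of three experiments in triplicate (±SD).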

[4] = biological target: T1, C-type lectin domain family 4 member E (Mus musculus); experiment: Agonist activity at mincle in wild type C57BL/6 mouse GM-CSF derived BMDM assessed as increase in TNF release at 0.1 to 1 nmol after 24 hrs by sandwich ELISA; method in brief: as §2
[5] = biological target: T1, C-type lectin domain family 4 member E (Mus musculus); experiment: Binding affinity to recombinant mouse mincle extracellular domain fused with human IgG Fc expressed in HEK293T cells at 0.1 nmol by ELISA; type: cell-based; conditions: HEK-293T
[6] = biological target: T1, C-type lectin domain family 4 member E (Mus musculus); experiment: Agonist activity at mouse mincle coupled with FcRgamma expressed in 2B4-NFAT-GFP reporter cells after 18 hrs by flow cytometric analysis; type: cell-based
Method in brief: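 2B4 NFAT-GFP reporter cells expressing mouse or human Mincle plus FcRγ were placed on plates coated with ligand at 0.01, 0.1 or 1 nmol/well; cells expressing FcRγ only served as negative control. Ligand was coated from isopropanol, 0.05 mM, and solvent evaporated. After 18 h, cells were harvested, stained with propidium iodide and GFP read by flow cytometry. Mean of three experiments in duplicate (±SEM).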

[7] = system: BMDM; experiment: Immunostimulatory activity in mincle-/- C57BL/6 mouse GM-CSF derived BMDM assessed as increase in TNF release at […] after 24 hrs by sandwich ELISA method; type: functional, cell-based; method in brief: as §2
[8] = system: BMDM; experiment: Immunostimulatory activity in mincle-/- C57BL/6 mouse GM-CSF derived BMDM assessed as increase in MIP2 release at […] after 24 hrs by sandwich ELISA method; type: functional, cell-based; method in brief: as §2
[9] = system: BMDM; experiment: Immunostimulatory activity in mincle-/- C57BL/6 mouse GM-CSF derived BMDM assessed as increase in IL-1beta release at […] after 24 hrs by sandwich ELISA method; type: functional, cell-based; method in brief: as §2
[10] = system: T2, C-type lectin domain family 4 member E (Homo sapiens), Q9ULY5 [R183A]; experiment: Agonist activity at human mincle R183A mutant expressed in NFAT-GFP reporter cells up to 3000 pmol after 18 hrs by flow cytometric analysis; type: cell-based
T2 sequence (whole entry): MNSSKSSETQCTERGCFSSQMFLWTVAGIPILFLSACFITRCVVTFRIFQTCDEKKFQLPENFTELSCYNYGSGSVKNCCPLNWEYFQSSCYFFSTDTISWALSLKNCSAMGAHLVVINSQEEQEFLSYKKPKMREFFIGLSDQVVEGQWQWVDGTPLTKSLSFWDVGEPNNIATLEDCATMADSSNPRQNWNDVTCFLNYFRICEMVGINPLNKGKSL
Method in brief: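 The hMincle R183A mutant, made by site-directed mutagenesis, was retrovirally introduced into 2B4 NFAT-GFP cells expressing FcRγ only. Cells were stimulated on plates coated with increasing ligand amounts for 18 h, and NFAT-GFP was read by flow cytometry. Mean of two independent experiments in duplicate (±SEM).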

[11] = system: Th1; experiment: Immunostimulatory activity in OT-2 TCR transgenic mouse CD4+ Th1 cells co-cultured with C57BL/6 mouse BMDM assessed as increase in IFNgamma release at 0.1 nmol after 48 hrs by ELISA; type: functional, cell-based
Method in brief: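 OT-II CD4+ T cells (1×10^5) were cocultured with GM-CSF bone-marrow cells (1×10^4) on wells coated with glycolipid 0.1 nmol/well or isopropanol only, with OVA323–339 peptide at 0, 0.1 or 1 μM. Supernatant was collected after 48 h and IFN-γ and IL-17 measured by ELISA. Representative of two experiments in triplicate (±SD).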

[12] = organism: Mus musculus; experiment: Adjuvant activity in immunized C57BL/6 mouse assessed as footpad swelling at 0.3 umol treated with ovalbumin for 7 days followed by stimulation with OVA for 7 days measured 24 to 48 hrs post OVA challenge; type: functional
[13] = Toxicity in Atlantic horseshoe crab blood limulus amebocyte lysate by chromogenic endotoxin test; conditions: limulus polyphemus
Method in brief: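 Endotoxin was measured by chromogenic Limulus amebocyte lysate assay at a sensitivity of ≤0.1 EU/mL.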

[14] = organism: Mus musculus; experiment: Adjuvant activity in immunized C57BL/6 mouse assessed as increase in OVA-specific IgG1 production in serum at 0.3 umol treated with ovalbumin for 7 days followed by stimulation with OVA for 7 days and restimulation with OVA measured 24 to 48 hrs post OVA challenge relative to control; type: functional
Method in brief: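 Sera were taken on days 0, 7 and 14 from C57BL/6 mice sensitized s.c. with emulsion containing OVA 200 μg ± adjuvant 0.3 μmol and footpad-challenged with OVA on day 7. OVA-specific IgG, IgG1, IgG2b and IgG2c were measured by ELISA with HRP-coupled anti-mouse secondaries. EC50 was taken from absorbance at 450 nm plotted against log serum concentration.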

[15] = organism: Mus musculus; experiment: Adjuvant activity in immunized C57BL/6 mouse assessed as increase in OVA-specific IgG2c production in serum at 0.3 umol treated with ovalbumin for 7 days followed by stimulation with OVA for 7 days and restimulation with OVA measured 24 to 48 hrs post OVA challenge relative to control; type: functional
[16] = organism: Mus musculus; experiment: Adjuvant activity in immunized C57BL/6 mouse assessed as increase in splenocyte number at 0.3 umol treated with ovalbumin for 7 days followed by stimulation with OVA for 7 days and restimulation with OVA measured 24 to 48 hrs post OVA challenge; type: functional; method in brief: as §1

Activity [3]: Active
Activity [4]: Active
Activity [5]: Active
Activity [6]: Dose-dependent effect
Activity [10]: inactive
Structure (SMILES): CCCCCCCCCCCCCCCCCCOc1ccc(C(=O)OC[C@H]2O[C@H](O[C@H]3O[C@H](COC(=O)c4ccc(OCCCCCCCCCCCCCCCCCC)cc4O)[C@@H](O)[C@H](O)[C@H]3O)[C@H](O)[C@@H](O)[C@@H]2O)c(O)c1
Activity [1]: Active
Activity [2]: inactive
Activity [7]: inactive
Activity [8]: inactive
Activity [9]: inactive
Activity [11]: inactive
Activity [12]: inactive
Activity [13]: <= 0.1 EU/ml
fold change (FC) [14]: 2
fold change (FC) [15]: 3
Activity [16]: Active
